FAS TE block = FAS thioesterase domain inhibitors, primary screen, biochemical, fluorescence intensity, uHTS | Fatty acid synthase (Homo sapiens), P49327 | recombinant FAS-TE, OMFH fluorogenic substrate, fluorescence endpoint | inhibition, % at 15 µM | actives 0.67% (n = 360,000) | AID 602261, 2012;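 active means compounds whose normalised, plate-corrected inhibition of enzyme fluorescence in the single-dose primary screen is 50% or more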
CaV13 FRET inh = Primary screen for inhibitors of IQ motif and Ca2+-dependent inactivation inhibitor domain binding in CACNA1D, Förster resonance energy transfer in living cells, … | HEK cells, CFP/YFP FRET ICDI-IQ, plate reader, 10 min; percent FRET-ratio fall versus neutral wells | inhibition, % at 12.3 µM | actives 0.098% (n = 340,000) | AID 743397;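 active means mean replicate inhibition of at least 30% and at least 1% of replicates passing that level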
Arr AP2 block = inhibitors of beta-arrestin/AP2 binding, primary screen, biochemical, GPCR trafficking, flow cytometry; beta-arrestin 1 C-terminal peptide binding to AP2 beta2-adaptin appendage (human); FITC-arrestin peptide / GST-AP2 beads; AP2 beta2 appendage carries R879A mutation; inhibition, % at 10 µM; actives 0.31% (n = 340,000); AID 504490, 2011;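 active means inhibition above a set limit, near 3 SD of compounds lacking own fluorescence, cut at about 54% in these data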
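System: GST-tagged AP2 beta2-adaptin appendage (R879A) on 4 µm glutathione beads / Reagent: FITC-arrestin peptide, 50 nM / Detection: HyperCyt-sampled flow cytometry, FL1 channel, ex 488/em 535 nm / Timing: 12 min plus 1 h, RT / Buffer or medium: PBS plus Tween 20 (0.05%) and BSA (0.1%)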
ADAM10 inh = human ADAM10 inhibitors, primary screen, biochemical, QFRET, HTS | Disintegrin and metalloproteinase domain-containing protein 10 (Homo sapiens), O14672 | recombinant ADAM10, EDANS/DABCYL FRET peptide cleavage, 3 h | inhibition, % at 7 µM | actives 0.62% (n = 370,000);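 active means inhibition above a per-campaign cutoff equal to the mean of compounds falling between control-based bounds plus 3 SD, cut at about 20% in these data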
ADAM17 inh = ADAM17 inhibitors, primary screen, biochemical, QFRET; Disintegrin and metalloproteinase domain-containing protein 17 (Homo sapiens), P78536; actives 0.83% (n = 370,000); recombinant ADAM17, EDANS/DABCYL FRET peptide cleavage; inhibition, % at 6.95 µM; AID 720648, 2013;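 active means inhibition above the mean of compounds lying between control limits plus 3 SD, set per campaign, cut at about 8.5% in these data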
CendR NRP1 mod = modulators of CendR peptide binding to NRP-1, primary screen, biochemical, fluorescence polarization, uHTS | FAM-RPARPAR peptide binding to NRP-1 | actives 0.85% (n = 360,000) | AID 602438, 2012 | inhibition, % at 25 µM;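 active means inhibition or corrected inhibition above about 18%, plus a signal ratio from 0.5 to 1.5, limit read from the data, passing the limit was not always enough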
Hits are given with their value; - = inactive; . = no result shown. Sampled rows, rich in hits. Any-hit rate of the full collection: about 2.9%.

SMILES	FAS TE block	CaV13 FRET inh	Arr AP2 block	ADAM10 inh	ADAM17 inh	CendR NRP1 mod
c1ccc2c(c1)CCCN2Cc1nnnn1CC1CCCO1 (stereo not given)	-	-	-	-	-	24
CCCCCCCCCCCC1=C(O)C(=O)C=C(O)C1=O	61.5	.	-	.	.	-
CCOC(=O)[C@@]12CCCC3=C1N(CCC3)C(=O)[C@H]2CC(=O)N1CCCCC1	.	.	.	-	-	.
O=C(C[C@H]1C/C=C\C[C@@H](Cc2ccc(F)cc2)C(=O)O[C@H](c2ccccc2)CNC1=O)NCCO	-	-	-	-	-	18
CN1CCc2c(sc(NC(=O)Cc3ccccc3)c2C#N)C1	-	120	-	-	-	-
O=C(CSCc1ccccc1Br)NNC(=S)NCc1ccco1	-	-	-	-	-	21
COc1cc2cc(c1Cl)N(C)C(=O)CC(OC(=O)C(C)N(C)C(C)=O)C1(C)OC1C(C)C1CC(O)(NC(=O)O1)C(OC)C=CC=C(C)C2 (stereo not given)	-	-	-	-	-	-
O=C(CNC(=O)c1ccccc1)NCC(c1ccco1)N1CCCC1 (stereo not given)	-	-	-	-	-	-
O=C(CSc1nc2ncc(Br)cc2[nH]1)c1ccc([N+](=O)[O-])cc1	-	-	-	-	-	-
CCCCC[C@@H](C)N1C[C@H](COCc2ccccc2)Oc2cc(N3CC[C@H](O)C3)ccc2S1(=O)=O	-	-	.	-	-	20
O=[N+]([O-])c1ccc(Nc2nc(NC3CCCCC3)nc(N3CCCC3)n2)cc1	-	-	-	-	-	39
O=C(Nc1ccc2ccccc2c1)c1cccnc1	-	.	-	-	-	-
COc1ccc(N=C2S/C(=C\c3ccc(OCC(=O)O)cc3)C(=O)N2CCc2c[nH]c3ccccc23)cc1	-	-	-	-	9.2	-
COc1ccccc1NC(=O)COc1ccccc1C(=O)c1cnn(-c2ccccc2)c1	-	-	-	-	-	-
O=C(CSc1nc2ccccc2c(=O)n1-c1ccc(F)cc1)Nc1ccc(N2CCOCC2)cc1	-	-	-	-	-	-
CC(C)(C)OC(=O)C[C@H]1C/C=C\C[C@@H](CC(=O)N[C@@H](CO)Cc2ccccc2)C(=O)NCCOC1=O	-	-	-	-	-	36
CCN1C(=O)/C(=C2/Sc3ccccc3N2CC)SC1=S	-	-	-	-	-	48.4
CCCNC(=O)NC(=O)COC(=O)c1cccc(NS(=O)(=O)c2ccc(F)c(F)c2)c1	-	-	-	-	-	-
COc1ccc(NC(=O)/C=C/c2cccc(F)c2)cn1	-	-	-	-	-	19
O=C(NC1CCCCC1)c1cc([N+](=O)[O-])ccc1N1CCCC1	-	-	-	-	-	-
O=C(CSc1nc2ccccc2c(=O)n1-c1ccccc1F)NC1CC1	-	-	-	-	-	-
Cc1ccccc1NC(=O)c1cc(S(=O)(=O)c2ccccc2)ccc1Cl	-	.	-	-	-	-
Nc1ccn([C@@H]2O[C@H](C(=O)N[C@H](Cc3ccccc3)C(=O)N3CCC(F)(F)CC3)[C@@H](O)[C@H]2O)c(=O)n1	.	-	.	-	-	.
CC(C)(C)C(C(=O)NC1CCCC1)N1CCN(c2ncccc2C#N)CC1 (stereo not given)	.	-	.	-	-	29.6
Nc1c(N2CCCC2)cc(Cl)c2nonc12	-	.	-	.	.	-
SMILES	FAS TE block	CaV13 FRET inh	Arr AP2 block	ADAM10 inh	ADAM17 inh	CendR NRP1 mod
CC1(C)CN(O)CCN1O	-	.	-	-	-	25.3
COc1cccc2c1OCC/C2=N\NC(=O)COc1ccccc1C	-	-	-	-	-	31.8
CCOC(=O)CC(N)c1cccc([N+](=O)[O-])c1 (stereo not given)	-	-	-	-	-	-
COc1ccc(Cn2c(=O)c3cccnc3n(Cc3ccc([N+](=O)[O-])cc3)c2=O)cc1	-	-	-	-	-	-
Cc1ccc(NS(=O)(=O)c2cc([N+](=O)[O-])ccc2NNC(=S)Nc2cccc(Cl)c2)c(C)c1	52.5	.	-	.	.	-
C#CCNC(=O)C[C@@H]1C[C@@]2(C(=O)OC)CCCCC=C2N(Cc2ccc(Cl)cc2Cl)C1=O	-	-	.	-	-	-
COc1ccc(OC)c(NC(=O)c2sc3nc(Cc4ccccc4)cc(C(F)(F)F)c3c2N)c1	-	-	-	-	-	24
CN(Cc1cnn(C)c1)C(=O)c1cc2ccccc2oc1=O	-	.	-	-	-	52.2
COc1cccc(-c2cc(N3C(=O)Nc4ccccc4N3O)n[nH]2)c1	-	-	-	-	-	-
COc1ccc(C2=C/C(=C\c3ccc(OC(C)=O)cc3)C(=O)O2)cc1	-	-	-	-	-	108
C[C@H](CO)N1C[C@H](C)[C@H](CN(C)S(=O)(=O)c2ccccc2)OCc2ccccc2-c2c(n(C)c3ccccc23)C1=O	-	-	.	-	-	-
CC(=O)Nc1ccc(C2=NN(C)C(=NCc3ccccc3)SC2)cc1	-	-	-	-	-	30
Cc1cccc(C)c1NC(=O)C1c2ccccc2OCC(=O)N1C1CC1 (stereo not given)	-	-	.	-	-	-
C=CCN(c1ccccc1OC)S(=O)(=O)c1cccc(C(=O)OCC(=O)N2CCOCC2)c1	-	-	-	-	-	-
CCOC(=O)[C@@H]1CSCCS(=O)(=O)N1C(=O)[C@H](Cc1ccccc1)NC(=O)OC(C)(C)C	.	-	.	-	-	.
CC1CCCC(N2C(=O)NC(NC(=O)c3ccco3)(C(F)(F)F)C2=O)C1C (stereo not given)	-	-	-	-	-	28
CCc1ccc(C2CC(=O)N(c3cccc(F)c3)C3=C2C(=O)OC3)cc1 (stereo not given)	-	-	-	-	-	27
CCN(CC)C(=O)CSc1nnc(-c2ccc(C(C)(C)C)cc2)n1-c1ccc(Cl)cc1	.	.	.	-	-	.
COC(=O)[C@]12C[C@H](CC(=O)N3CCOCC3)C(=O)N(CCC3=CCCCC3)C1=C[C@H](C(C)(C)C)O[C@@H]2C	.	-	.	-	-	.
COC(=O)c1ccc(N2CCOCC2)c(NC(=O)c2cccnc2)c1	-	-	-	-	-	26
O=C(CC1C(=O)NCCN1Cc1cccc(C(F)(F)F)c1)NCCc1cnccn1 (stereo not given)	-	-	-	-	-	21

Source: PubChem BioAssay (several laboratories)
